This passage reports Cures and ILS results from ChEMBL document CHEMBL1124260, “Synthesis and antitumor activity of quaternary ellipticine glycosides, a series of novel and highly active antitumor agents” (1988).

Format in all cases: functional
Assay [1] concerns Mus musculus. Briefly: Number of survivors out of 6 ip implanted L1210 leukemia mouse tested after 80 days at 2.5 mg/kg. The following applies: route intraperitoneal. The procedure, abridged: (§1)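 Female BDF1 mice implanted ip with ascitic fluid holding 10^5 L1210 cells. Saline-dissolved drug given ip daily on days 1-5, starting 24 h after implant. Six mice per dose group, followed 80 days. Survivors/total counted at day 80; ILS % from mean survival time vs controls.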

The test system of assay [2] is Mus musculus. The assay is described as follows: Antitumor activity against ip implanted L1210 leukemia in mouse after ip administration of 2.5 mg/kg for 5 days expressed as increase in mean life span. As to conditions: 120 h, route intraperitoneal. The procedure, abridged:
(§2)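 Drug was dissolved in 0.9% NaCl, diluted just before use and given ip once daily for 5 consecutive days, starting 24 h after transplant. ILS % = mean survival time of treated vs control mice, observed for 80 days.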

For assay [3], the system named is Mus musculus. Briefly: Antitumor activity against ip implanted L1210 leukemia in mouse after ip administration of 60 mg/kg for 5 days expressed as increase in mean life span. The following applies: 120 h, route intraperitoneal. In short, it runs like this: as §2
For assay [4], the system named is Mus musculus. The assay is described as follows: Number of survivors out of 6 ip implanted L1210 leukemia mouse tested after 80 days at 60 mg/kg. As to conditions: route intraperitoneal. In short, it runs like this:
as §1

The compound `Cc1c2cc[n+]([C@H]3O[C@@H](CO)[C@H](O)[C@@H](O)[C@@H]3O)cc2c(C)c2c1[nH]c1ccc(O)cc12.[Br-]` came in with a Cures in the assay with Mus musculus [1] of 0. The ILS – broadly, how much longer treated animals lived than controls – at 2.5 mg/kg with Mus musculus [2] was found to be 58%.
In the assay with Mus musculus [3], `CC(=O)OC1C(C)OC([n+]2ccc3c(C)c4[nH]c5ccc(O)cc5c4c(C)c3c2)C(OC(C)=O)C1OC(C)=O.[Br-]` (centres undefined) had an ILS at 60 mg/kg of 89%. In the assay with Mus musculus [4], this compound yielded a Cures of 0.
